Publication PMC2903386 (The Journal of Biological Chemistry, 2010)
Non-standard residues stand in square brackets, D forms with d. Residues, ends and D or L forms follow the SMILES beside them. *: point of attachment. X1 = CC[N+]1=C(C=CC=CC=C2N(CCCCCC(=O)NCCN3C(=O)CC(*)C3=O)c3ccc(S(=O)(=O)O)cc3C2(C)C)C(C)(C)c2cc(S(=O)(=O)[O-])ccc21; Propanoyl(3-maleimido) = O=C1C=CC(=O)N1CCC(=O)*; Ahx = NCCCCCC(=O)O

Key:
[1] = Effect of inhibitors on cleavage of RLQLKL ACPP by PyMT tumor cystic fluid; format: biochemical, mouse; conditions: for inhibition of cystic fluid cleavage of RLQLKL ACPP (in words): 5 μM Cy5-labeled RLQLKL ACPP, 2% cystic fluid, 2 h, 5 mM Ca-DTPA, 50 μM TPEN, 18 μM SB3CT, 50 nM GM6001, 0.26 μM prinomastat, 150 nM aprotinin, 100 μM leupeptin, 60 μM α1-antitrypsin, gel
Method in brief: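 Cystic fluid was aspirated by syringe from surgically exposed fluid-filled mammary tumor nodules of PyMT mice. The 5 μm Cy5 peptide was incubated at 37 °C for 2 h in PBS with 1 μm ZnCl2. Inhibitors were used at manufacturer-recommended concentrations, including 10 μm E-64, 1 μm pepstatin A, protease inhibitor mixture III (1:1000) and mixture III plus DTPA. Cleavage was read by Tricine gel electrophoresis and Cy5 fluorescence imaging.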

[2] = Tumor standardized uptake value; format: in vivo; conditions: mouse, iv
PyMT mammary tumors = experiment: Fluorescence imaging contrast in PyMT tumor-bearing mice; format: in vivo, mouse; conditions: PyMT mice; for fluorescence contrast in tumors relative to adjacent normal tissue (in words): Cy5-labeled ACPP i.v., 6 h, data not shown
Method in brief: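 PyMT transgenic mice bearing spontaneous mammary tumors were anesthetized with ketamine 80 mg/kg plus midazolam 5 mg/kg (1:1) and weighed. They were injected via the tail vein with Cy5 peptide: free peptide 100 μl of 100 μM (10 nmol) or albumin-reactive peptide 100 μl of 30 μM (3 nmol). Maestro imaging (ex 640 ± 24 nm, em >700 nm) was done at 6 h or 48 h, comparing tumor with adjacent normal tissue.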

Tumor uptake = format: in vivo; conditions: nude, mouse, tumor (MDA-MB-435 M4A4 xenograft), iv, 10 nmol
Method in brief: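 After imaging, mice were euthanized with isoflurane. 30 mg of each tissue was homogenized in 100 μl Tris pH 7.6 with 1% SDS, heated to 85 °C for 10 min, microwaved 10 s and spun at 20,500 × g for 15 min, then imaged. Tissue-specific spiked standards calibrated fluorescence. SUV = tissue peptide molality ÷ injected dose (mol/kg body weight). Values are means ± S.D.; two-tailed t tests.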

trypsin = trypsin (Bos taurus, UniProt P00760); experiment: Cleavage by purified trypsin; format: in vitro ADME, bovine; conditions: Cy5-labeled ACPP, gel (supplemental Fig. 4)
Method in brief: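 Commercial active-form purified enzyme at 50 nm was incubated with 5 μm Cy5-labeled peptide in the manufacturer's recommended buffer. Samples were mixed with Tricine sample buffer, boiled 1 min, and resolved on 10–20% Tricine acrylamide gels. Gels were imaged quantitatively at excitation 628 ± 20 nm and emission >700 nm, and the percentage of cleaved versus uncleaved peptide was quantified.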

plasmin = experiment: 50 nM plasmin; conditions: human recombinant, 37 °C, up to 2 h
neutrophil elastase = experiment: 50 nM enzyme in the manufacturer's recommended buffer; conditions: up to 4 h
[3] = Effect of inhibitors on cleavage of RLQLKL ACPP by tumor extract; format: biochemical, mouse; conditions: 5 μM Cy5-labeled RLQLKL ACPP, tumor extract 2.0 to 0.25%; 60 μM α1-antitrypsin; gel
Method in brief: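 Fresh tumor tissue was gently homogenized in PBS on ice and spun at 14,000 × g for 1 min; the supernatant served as the extract. The 5 μm Cy5 peptide was digested at 37 °C in PBS containing 1 μm ZnCl2, with or without 60 μm α1-antitrypsin. Aliquots were taken from 20 min to 18 h, with the 2-h point reported. Cleavage was quantified by Tricine gel and fluorescence imaging.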

Chain of trypsin (P00760 24-246): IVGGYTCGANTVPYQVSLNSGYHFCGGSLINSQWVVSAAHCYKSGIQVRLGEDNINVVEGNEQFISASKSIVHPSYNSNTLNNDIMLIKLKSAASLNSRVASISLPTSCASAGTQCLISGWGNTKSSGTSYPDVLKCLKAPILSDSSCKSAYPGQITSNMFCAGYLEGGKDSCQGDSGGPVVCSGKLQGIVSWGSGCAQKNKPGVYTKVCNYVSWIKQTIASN

With O=C(O)CN(CCN(CC(=O)O)CC(=O)O)CCN(CC(=O)O)CC(=O)O [DTPA, diethylene triamine pentacetic acid] the “inhibition of cystic fluid cleavage of RLQLKL ACPP (in words)” value [1] was “unaffected”.
With CNC(=O)[C@H](Cc1c[nH]c2ccccc12)NC(=O)[C@@H](CC(=O)NO)CC(C)C [GM6001] the “inhibition of cystic fluid cleavage of RLQLKL ACPP (in words)” value [1] was “unaffected” and the “inhibition of cystic fluid cleavage of RLQLKL ACPP at 1 μM (in words)” value ([1]; GM6001 at 1 μM, data not shown) was “no inhibition”.
With CC[N+]1=C(C=CC=CC=C2N(CCCCCC(=O)NCCN3C(=O)CC(SC[C@@H](NC(=O)[C@@H](CCCNC(=N)N)NC(=O)[C@@H](CCCNC(=N)N)NC(=O)[C@@H](CCCNC(=N)N)NC(=O)[C@@H](CCCNC(=N)N)NC(=O)[C@@H](CCCNC(=N)N)NC(=O)[C@@H](CCCNC(=N)N)NC(=O)[C@@H](CCCNC(=N)N)NC(=O)[C@@H](CCCNC(=N)N)NC(=O)[C@@H](CCCNC(=N)N)NC(=O)[C@H](CC(C)C)NC(=O)[C@H](CCCCNC(C)=O)NC(=O)[C@H](CC(C)C)NC(=O)[C@H](CCC(N)=O)NC(=O)[C@H](CC(C)C)NC(=O)[C@H](CCCNC(=N)N)NC(=O)CCCCCNC(=O)[C@@H](CCC(=O)O)NC(=O)[C@@H](CCC(=O)O)NC(=O)[C@@H](CCC(=O)O)NC(=O)[C@@H](CCC(=O)O)NC(=O)[C@@H](CCC(=O)O)NC(=O)[C@@H](CCC(=O)O)NC(=O)[C@@H](CCC(=O)O)NC(=O)[C@@H](CCC(=O)O)NC(=O)[C@@H](CCC(=O)O)NC(=O)CCN4C(=O)C=CC4=O)C(N)=O)C3=O)c3ccc(S(=O)(=O)O)cc3C2(C)C)C(C)(C)c2cc(S(=O)(=O)[O-])ccc21 (stereo partly shown) [Mal-RLQLK(Ac)L ACPP] ({Propanoyl(3-maleimido)}-[dE][dE][dE][dE][dE][dE][dE][dE][dE][Ahx]RLQLK(Ac)L[dR][dR][dR][dR][dR][dR][dR][dR][dR][dC](X1)-NH2) the SUV at 48 h ([2]; PyMT, 3 nmol) was 2.3 ± 0.6 SUV and the “Tumor to non-tumor contrast, albumin-reactive peptide” value (PyMT mammary tumors; fluorescence imaging 48 h postinjection of 3 nmol) was 5.1 fold.
Compound CC[N+]1=C(C=CC=CC=C2N(CCCCCC(=O)NCCN3C(=O)CC(SC[C@@H](NC(=O)[C@@H](CCCNC(=N)N)NC(=O)[C@@H](CCCNC(=N)N)NC(=O)[C@@H](CCCNC(=N)N)NC(=O)[C@@H](CCCNC(=N)N)NC(=O)[C@@H](CCCNC(=N)N)NC(=O)[C@@H](CCCNC(=N)N)NC(=O)[C@@H](CCCNC(=N)N)NC(=O)[C@@H](CCCNC(=N)N)NC(=O)[C@@H](CCCNC(=N)N)NC(=O)CNC(=O)[C@@H](C)NC(=O)[C@@H](CC(C)C)NC(=O)CNC(=O)[C@@H](CC(C)C)NC(=O)[C@H]4CCCN4C(=O)CCCCCNC(=O)[C@@H](CCC(=O)O)NC(=O)[C@@H](CCC(=O)O)NC(=O)[C@@H](CCC(=O)O)NC(=O)[C@@H](CCC(=O)O)NC(=O)[C@@H](CCC(=O)O)NC(=O)[C@@H](CCC(=O)O)NC(=O)[C@@H](CCC(=O)O)NC(=O)[C@@H](CCC(=O)O)NC(=O)[C@H](N)CCC(=O)O)C(N)=O)C3=O)c3ccc(S(=O)(=O)O)cc3C2(C)C)C(C)(C)c2cc(S(=O)(=O)[O-])ccc21 (stereo partly drawn) [PLGLAG ACPP D-amino acid control, reference compound] (H-[dE][dE][dE][dE][dE][dE][dE][dE][dE][Ahx][dP][dL]G[dL][dA]G[dR][dR][dR][dR][dR][dR][dR][dR][dR][dC](X1)-NH2) has an SUV [2] of 0.14 ± 0.06 SUV.
CC[N+]1=C(C=CC=CC=C2N(CCCCCC(=O)NCCN3C(=O)CC(SC[C@@H](NC(=O)[C@@H](CCCNC(=N)N)NC(=O)[C@@H](CCCNC(=N)N)NC(=O)[C@@H](CCCNC(=N)N)NC(=O)[C@@H](CCCNC(=N)N)NC(=O)[C@@H](CCCNC(=N)N)NC(=O)[C@@H](CCCNC(=N)N)NC(=O)[C@@H](CCCNC(=N)N)NC(=O)[C@@H](CCCNC(=N)N)NC(=O)[C@@H](CCCNC(=N)N)NC(=O)CNC(=O)[C@H](C)NC(=O)[C@H](CC(C)C)NC(=O)CNC(=O)[C@H](CC(C)C)NC(=O)[C@@H]4CCCN4C(=O)CCCCCNC(=O)[C@@H](CCC(=O)O)NC(=O)[C@@H](CCC(=O)O)NC(=O)[C@@H](CCC(=O)O)NC(=O)[C@@H](CCC(=O)O)NC(=O)[C@@H](CCC(=O)O)NC(=O)[C@@H](CCC(=O)O)NC(=O)[C@@H](CCC(=O)O)NC(=O)[C@@H](CCC(=O)O)NC(=O)[C@H](N)CCC(=O)O)C(N)=O)C3=O)c3ccc(S(=O)(=O)O)cc3C2(C)C)C(C)(C)c2cc(S(=O)(=O)[O-])ccc21 (stereo partly shown) [PLGLAG ACPP, reference compound] (H-[dE][dE][dE][dE][dE][dE][dE][dE][dE][Ahx]PLGLAG[dR][dR][dR][dR][dR][dR][dR][dR][dR][dC](X1)-NH2) showed an SUV [2] of 0.51 ± 0.05 SUV.
With O=S(=O)(CC1CS1)c1ccc(Oc2ccccc2)cc1 (stereo not shown) [SB3CT] the “inhibition of cystic fluid cleavage of RLQLKL ACPP (in words)” value [1] was “unaffected”.
For c1ccc(CN(CCN(Cc2ccccn2)Cc2ccccn2)Cc2ccccn2)nc1 [TPEN, N,N,N′,N-tetrakis (2-pyridylmethyl) ethylenediamine], the “inhibition of cystic fluid cleavage of RLQLKL ACPP (in words)” value [1] was “unaffected”.
For CC(=O)N[C@@H](CC(C)C)C(=O)N[C@@H](CC(C)C)C(=O)N[C@H](C=O)CCCNC(=N)N [leupeptin], the “inhibition of cystic fluid cleavage of RLQLKL ACPP (in words)” value [1] was “partially inhibited”.
For CC1(C)SCCN(S(=O)(=O)c2ccc(Oc3ccncc3)cc2)[C@H]1C(=O)NO [prinomastat], the “inhibition of cystic fluid cleavage of RLQLKL ACPP (in words)” value [1] was “unaffected”.
For CC[N+]1=C(C=CC=CC=C2N(CCCCCC(=O)NCCN3C(=O)CC(SC[C@@H](NC(=O)[C@@H](CCCNC(=N)N)NC(=O)[C@@H](CCCNC(=N)N)NC(=O)[C@@H](CCCNC(=N)N)NC(=O)[C@@H](CCCNC(=N)N)NC(=O)[C@@H](CCCNC(=N)N)NC(=O)[C@@H](CCCNC(=N)N)NC(=O)[C@@H](CCCNC(=N)N)NC(=O)[C@@H](CCCNC(=N)N)NC(=O)[C@@H](CCCNC(=N)N)NC(=O)[C@@H](CC(C)C)NC(=O)[C@@H](CCCCN)NC(=O)[C@@H](CC(C)C)NC(=O)[C@@H](CCC(N)=O)NC(=O)[C@@H](CC(C)C)NC(=O)[C@@H](CCCNC(=N)N)NC(=O)CCCCCNC(=O)[C@@H](CCC(=O)O)NC(=O)[C@@H](CCC(=O)O)NC(=O)[C@@H](CCC(=O)O)NC(=O)[C@@H](CCC(=O)O)NC(=O)[C@@H](CCC(=O)O)NC(=O)[C@@H](CCC(=O)O)NC(=O)[C@@H](CCC(=O)O)NC(=O)[C@@H](CCC(=O)O)NC(=O)[C@H](N)CCC(=O)O)C(N)=O)C3=O)c3ccc(S(=O)(=O)O)cc3C2(C)C)C(C)(C)c2cc(S(=O)(=O)[O-])ccc21 (stereo partly shown) [rlqlkl ACPP], the SUV at 6 h ([2]; PyMT, 10 nmol) was 0.13 ± 0.03 SUV.
With CC[N+]1=C(C=CC=CC=C2N(CCCCCC(=O)NCCN3C(=O)CC(SC[C@@H](NC(=O)[C@@H](CCCNC(=N)N)NC(=O)[C@@H](CCCNC(=N)N)NC(=O)[C@@H](CCCNC(=N)N)NC(=O)[C@@H](CCCNC(=N)N)NC(=O)[C@@H](CCCNC(=N)N)NC(=O)[C@@H](CCCNC(=N)N)NC(=O)[C@@H](CCCNC(=N)N)NC(=O)[C@@H](CCCNC(=N)N)NC(=O)[C@@H](CCCNC(=N)N)NC(=O)[C@@H](CC(C)C)NC(=O)[C@@H](CCCCN)NC(=O)[C@@H](CC(C)C)NC(=O)[C@@H](CCC(N)=O)NC(=O)[C@@H](CC(C)C)NC(=O)[C@@H](CCCNC(=N)N)NC(=O)CCCCCNC(=O)[C@@H](CCC(=O)O)NC(=O)[C@@H](CCC(=O)O)NC(=O)[C@@H](CCC(=O)O)NC(=O)[C@@H](CCC(=O)O)NC(=O)[C@@H](CCC(=O)O)NC(=O)[C@@H](CCC(=O)O)NC(=O)[C@@H](CCC(=O)O)NC(=O)[C@@H](CCC(=O)O)NC(=O)[C@H](N)CCC(=O)O)C(N)=O)C3=O)c3ccc(S(=O)(=O)O)cc3C2(C)C)C(C)(C)c2cc(S(=O)(=O)[O-])ccc21 (stereo partly shown) [rlqlkl] the SUV at 6 h (Tumor uptake) was 0.34 ± 0.16 SUV.
With GMMYRS [GMMYRS ACPP] the “cleavage by trypsin (in words)” value (trypsin) was “efficiently cleaved” and the “fluorescence contrast in tumors relative to adjacent normal tissue (in words)” value (PyMT mammary tumors) was “little fluorescence contrast”.
With H2N-e9-(ahx)-RLQLK(Ac)L-r9-c-(Cy5)-NH2 the not cleaved (plasmin) was “not cleaved by plasmin (2 h)” and the fragment found (neutrophil elastase) was “K(Ac)Lr9c-(Cy5), major”.
In the case of RTRYED [RTRYED ACPP], the “cleavage by trypsin (in words)” value (trypsin) is reported as “efficiently cleaved” and the “fluorescence contrast in tumors relative to adjacent normal tissue (in words)” value (PyMT mammary tumors) is reported as “little fluorescence contrast”.
For aprotinin, the “inhibition of cystic fluid cleavage of RLQLKL ACPP (in words)” value [1] was “partially inhibited”.
In the case of “α1-antitrypsin: natural inhibitor of elastase [reference compound]”, the “inhibition of cystic fluid cleavage of RLQLKL ACPP (in words)” value [1] is reported as “inhibited” and the “inhibition of tumor extract cleavage of RLQLKL ACPP (in words)” value [3] is reported as “significantly inhibited”.
